The species entered for test [1] is Rattus norvegicus. Description: animal or person. As to conditions: Sprague-Dawley, Plasma, po, 6 h, read-out: Inhibition.
The target in a further test is Dipeptidyl peptidase 8 (Homo sapiens, UniProt Q6V1X1). The experiment in a line: Inhibition of human DPP8.
Test [2] relates to Rattus norvegicus. Description: Ex vivo inhibition of DPP4 in Sprague-Dawley rat plasma at 0.3 mg/kg, po after 9 hrs. It is filed as functional. The gist of the method: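 Male Sprague–Dawley rats, 6–7 weeks old, fasted at least 8 h, then given a single oral dose of 0.3 mg/kg in 0.5% methyl cellulose. Jugular vein blood was drawn before dosing and at 0.25–9 h after. Plasma was mixed with Gly-Pro-AMC (added as a 60 µM solution). The initial rate over the first 15 min was read at 37 °C (ex 355/em 460 nm). Inhibition is expressed as % of basal activity.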

The subject of test [3] is Rattus norvegicus. Description: Reduction of glucose level in Sprague-Dawley rat plasma at 1 mg/kg, po after 7 hrs by multiple glucose tolerance test. The class given is functional, organism-based. Set-up: dose 1 mg/kg. The gist of the method: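 Male SD rats (364–473 g), fasted at least 20 h, were dosed orally at −0.5 h with 1 mg/kg or with vehicle (0.5% methyl cellulose). Oral glucose, 1 g/kg, was given at 0 and 6 h. Tail vein plasma was taken at −0.08 to 8 h, stored at −80 °C, and assayed by glucose oxidase-peroxidase. Results are mean ± SEM (n = 7), compared with vehicle by Student's t test.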

The values that follow come from ChEMBL document CHEMBL1143890, “Discovery of long-acting N-(cyanomethyl)-N-alkyl-L-prolinamide inhibitors of dipeptidyl peptidase IV” (Bioorg Med Chem, 2008).

Calls of active or inactive are those of the source. The calls are words filed in the database; no cut-off is given here.

Sequence of Dipeptidyl peptidase 8 (Q6V1X1 whole entry): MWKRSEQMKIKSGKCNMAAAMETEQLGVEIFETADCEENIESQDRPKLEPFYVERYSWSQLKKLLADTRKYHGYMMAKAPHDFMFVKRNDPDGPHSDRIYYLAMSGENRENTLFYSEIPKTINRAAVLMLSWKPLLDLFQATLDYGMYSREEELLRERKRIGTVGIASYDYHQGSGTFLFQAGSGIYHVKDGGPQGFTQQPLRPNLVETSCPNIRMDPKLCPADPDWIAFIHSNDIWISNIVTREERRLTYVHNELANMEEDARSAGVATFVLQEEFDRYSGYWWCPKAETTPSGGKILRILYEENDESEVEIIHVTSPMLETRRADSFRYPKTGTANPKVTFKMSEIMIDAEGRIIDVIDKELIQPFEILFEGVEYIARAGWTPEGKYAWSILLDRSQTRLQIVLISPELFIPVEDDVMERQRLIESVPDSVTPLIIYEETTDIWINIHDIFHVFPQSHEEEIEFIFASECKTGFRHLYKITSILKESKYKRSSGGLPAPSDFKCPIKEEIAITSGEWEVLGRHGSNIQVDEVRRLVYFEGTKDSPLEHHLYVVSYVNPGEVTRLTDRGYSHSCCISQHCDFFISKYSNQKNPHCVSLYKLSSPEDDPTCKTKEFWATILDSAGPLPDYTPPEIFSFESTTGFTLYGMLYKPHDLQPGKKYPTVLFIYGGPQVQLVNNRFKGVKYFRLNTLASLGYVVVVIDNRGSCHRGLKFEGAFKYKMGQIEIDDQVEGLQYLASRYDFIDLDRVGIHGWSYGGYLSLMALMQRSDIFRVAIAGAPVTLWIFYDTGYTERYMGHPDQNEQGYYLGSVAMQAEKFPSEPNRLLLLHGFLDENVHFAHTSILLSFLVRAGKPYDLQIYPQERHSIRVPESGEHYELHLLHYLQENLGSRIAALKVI

For the molecule `CC[C@@H]1N[C@H](C(=O)N2CCC[C@H]2C#N)C[C@@H]1C(=O)N(C)C`, the inhibition in vivo at 0.3 mg/kg in the test listed under Rattus norvegicus [1] was found to be 45%.
As to `CCN(CC#N)C(=O)[C@@H]1C[C@H](C(=O)NCc2ccccc2)[C@H](C)N1`, the inhibition in vivo at 0.3 mg/kg in the test filed under Rattus norvegicus [1] came to 31%.
`C[C@@H]1N[C@H](C(=O)N(C)CC#N)C[C@@H]1C(=O)N(C)C`: the IC50 on Dipeptidyl peptidase 8 is greater than 100 µM. Further, the inhibition in vivo at 0.3 mg/kg in the test filed under Rattus norvegicus [1] stood at 55%.
For `C=CCN(CC#N)C(=O)[C@@H]1C[C@H](C(=O)N(C)C)[C@H](C)N1`, in the test listed under Rattus norvegicus [1], the inhibition in vivo at 0.3 mg/kg is 19%.
For the molecule `C[C@@H]1N[C@H](C(=O)N(CC#N)C2CC2)C[C@@H]1C(=O)N(C)C`, the inhibition in vivo at 0.3 mg/kg in the test listed under Rattus norvegicus [1] turned out to be 29%.
Regarding `CCN(CC#N)C(=O)[C@@H]1C[C@H](C(=O)N2CCCCC2)[C@H](C)N1`, the inhibition in vivo at 0.3 mg/kg in the test filed under Rattus norvegicus [1] was 60%.
For the molecule `CCN(CC#N)C(=O)[C@@H]1C[C@H](C(=O)N(C)C)[C@H](C)N1`, the inhibition in vivo at 0.3 mg/kg in the test with Rattus norvegicus [2] came to 62%; in the test listed under Rattus norvegicus [1], 73%. This molecule displayed an IC50 on Dipeptidyl peptidase 8 greater than 100 µM. Also, in the test with Rattus norvegicus [3], the result was Active.
For the molecule `C[C@@H]1N[C@H](C(=O)N2CCC[C@H]2C#N)C[C@@H]1CC(=O)N(C)C`, the inhibition in vivo at 0.3 mg/kg in the test filed under Rattus norvegicus [1] worked out at 40%.
On the same count and under the same terms, next, `C#CCN(CC#N)C(=O)[C@@H]1C[C@H](C(=O)N(C)C)[C@H](C)N1`: 18%; `CCN(CC#N)C(=O)[C@@H]1C[C@H](C(=O)N2CCOCC2)[C@H](C)N1`: 65%.
Turning to `CCN(CC#N)C(=O)[C@@H]1C[C@H](C(=O)N2Cc3ccccc3C2)[C@H](C)N1`, the inhibition in vivo at 0.3 mg/kg in the test filed under Rattus norvegicus [1] is 64%.
The same measure, in the same setting: next, `CCN(CC#N)C(=O)[C@@H]1C[C@H](C(=O)N2CCCC2)[C@H](C)N1`: 53%.
On to `C[C@@H]1N[C@H](C(=O)N2CCC[C@H]2C#N)C[C@@H]1C(=O)N(C)C`, for which the values for the inhibition in vivo at 0.3 mg/kg in the test on Rattus norvegicus [2] and in the test listed under Rattus norvegicus [1] were 83% and 89%, respectively.

A word on the IC50: it is the concentration that gives 50% inhibition. Higher therefore signals lower potency.
